The results in this text go back to ChEMBL document CHEMBL1144046, “2-Methylene 19-nor-25-dehydro-1alpha-hydroxyvitamin D3 26,23-lactones: synthesis, biological activities and molecular basis of passive antagonism” (Bioorg Med Chem, 2008).

In assay [1] the target is T1, Vitamin D3 receptor (Rattus norvegicus, UniProt P13053).
T1 sequence (P13053 whole entry): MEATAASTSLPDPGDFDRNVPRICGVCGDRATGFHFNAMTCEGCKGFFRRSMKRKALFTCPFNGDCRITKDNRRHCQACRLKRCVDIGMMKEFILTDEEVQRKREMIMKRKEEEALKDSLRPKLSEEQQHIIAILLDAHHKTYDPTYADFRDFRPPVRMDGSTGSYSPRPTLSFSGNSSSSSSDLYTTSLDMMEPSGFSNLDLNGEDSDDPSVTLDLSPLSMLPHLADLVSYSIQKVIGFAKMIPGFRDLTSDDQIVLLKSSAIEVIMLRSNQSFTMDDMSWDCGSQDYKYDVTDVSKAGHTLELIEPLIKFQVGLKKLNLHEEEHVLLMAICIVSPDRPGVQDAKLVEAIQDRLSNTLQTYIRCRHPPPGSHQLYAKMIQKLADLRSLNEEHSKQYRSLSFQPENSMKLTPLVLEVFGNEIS
Put plainly: Displacement of [3H]1,25-(OH)2D3 from rat recombinant His-tagged VDR ligand-binding domain expressed in Escherichia coli BL21. The essentials: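 Crude lysate of E. coli–expressed His-tagged rat VDR-LBD (aa 115–423), diluted 1000-fold in 50 mM Tris, 100 mM KCl, 5 mM DTT, 0.5% Chaps, pH 7.5, BSA 100 µg/mL. Ligand preincubated 1 h RT, then [3H]-1,25-(OH)2D3 (~5000 dpm) 18 h at 4 °C. Dextran-charcoal separation, scintillation counting; at least twice in duplicate; EC50 for 50% displacement.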

The target of assay [2] is T2, Vitamin D3 receptor (Homo sapiens, UniProt P11473).
T2 sequence (P11473 whole entry): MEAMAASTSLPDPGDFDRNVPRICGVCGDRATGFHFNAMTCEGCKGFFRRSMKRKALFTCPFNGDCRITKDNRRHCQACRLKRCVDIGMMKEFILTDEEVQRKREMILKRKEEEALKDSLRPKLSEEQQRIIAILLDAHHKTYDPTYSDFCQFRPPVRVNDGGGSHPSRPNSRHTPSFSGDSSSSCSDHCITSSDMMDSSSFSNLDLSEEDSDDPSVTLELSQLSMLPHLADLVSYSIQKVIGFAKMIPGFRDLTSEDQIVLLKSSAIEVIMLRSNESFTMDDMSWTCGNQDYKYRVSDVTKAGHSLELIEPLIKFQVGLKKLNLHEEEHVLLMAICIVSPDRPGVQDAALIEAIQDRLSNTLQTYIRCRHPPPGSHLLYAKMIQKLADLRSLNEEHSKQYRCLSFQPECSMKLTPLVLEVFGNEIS
Put plainly: Antagonist activity at human VDR in COS7 cells assessed as induction of transcriptional transactivation after 24 hrs by mouse osteopontin luciferase reporter gene assay. The class given is functional, cell-based, COS-7. The essentials: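 Cos7 cells grown in DMEM + 5% FBS, seeded 2 × 10⁴/well; after 24 h lipofected with hVDR expression plasmid, SPPx3-TK-Luc reporter and pRL-CMV control. After 4 h switched to 5% charcoal-treated FCS; next day ligand given with 10 nM 1,25-(OH)2D3 for 24 h. Dual luciferase normalized to internal control; IC50 from dose–response curves.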

Assay [3] addresses T2, Vitamin D3 receptor. Briefly: Agonist activity at human VDR in COS7 cells assessed as induction of transcriptional transactivation after 24 hrs by mouse osteopontin luciferase reporter gene assay. It is filed as functional, cell-based, COS-7.
The target of assay [4] is T2, Vitamin D3 receptor. Briefly: Antagonist activity at human VDR in HEK293 cells assessed as induction of transcriptional transactivation after 24 hrs by mouse osteopontin luciferase reporter gene assay. It is filed as functional, cell-based. The essentials:
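HEK293 cells in DMEM + 5% FBS with penicillin/streptomycin, 37 °C, 5% CO2; calcium phosphate cotransfection of hVDR expression plasmid and SPPx3-TK-Luc reporter. Compounds added 8 h later with 10 nM 1,25-(OH)2D3; harvest after 16–24 h. Luciferase normalized to β-galactosidase; triplicate; IC50 from dose–response curves.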

Assay [5] deals with T2, Vitamin D3 receptor. Put plainly: Agonist activity at human VDR in HEK293 cells assessed as induction of transcriptional transactivation after 24 hrs by mouse osteopontin luciferase reporter gene assay. It is filed as functional, cell-based.

Turning to `C=C1C[C@@H](C[C@@H](C)[C@H]2CC[C@H]3/C(=C/C=C4C[C@@H](O)C(=C)[C@H](O)C4)CCC[C@]23C)OC1=O`, the EC50 worked out at 20 nM on Vitamin D3 receptor [1], 150 nM at Vitamin D3 receptor [3] and 200 nM at Vitamin D3 receptor [5]. Moreover, the IC50 on Vitamin D3 receptor [2] was 1000 nM; at Vitamin D3 receptor [4], 300 nM.
On to `C=C1C[C@H](C[C@@H](C)[C@H]2CC[C@H]3/C(=C/C=C4C[C@@H](O)C(=C)[C@H](O)C4)CCC[C@]23C)OC1=O`, for which the concentration giving a half-maximal response (EC50) on Vitamin D3 receptor [1] turned out to be 0.7 nM; at Vitamin D3 receptor [3] it was 25 nM; at Vitamin D3 receptor [5], 1 nM.
Regarding `C=C1C[C@H](C[C@H](C)[C@H]2CC[C@H]3/C(=C/C=C4C[C@@H](O)C(=C)[C@H](O)C4)CCC[C@]23C)OC1=O`, the results for the EC50 on Vitamin D3 receptor [1], on Vitamin D3 receptor [3] and on Vitamin D3 receptor [5] were 5 nM, 10 nM and 15 nM, respectively. In addition, on Vitamin D3 receptor [2], the IC50 was determined as 100 nM.
For `C=C1C[C@@H](C[C@H](C)[C@H]2CC[C@H]3/C(=C/C=C4C[C@@H](O)C(=C)[C@H](O)C4)CCC[C@]23C)OC1=O`, in that order: 5 nM, 6 nM, 20 nM and 300 nM.
